12 molecules from ChEMBL document CHEMBL1146258, “N6-Cycloalkyl-2-substituted adenosine derivatives as selective, high affinity adenosine A1 receptor agonists” (Bioorg Med Chem Lett, 2007) can be followed below.

A value given as a limit tells only on which side of the number the result lay.

What is called Ki is the dissociation constant of the complex between target and ligand, obtained from inhibition or displacement.

For test [1], the target named is T1, Adenosine receptor A2b (Homo sapiens, UniProt P29275).
T1 sequence (P29275 whole entry): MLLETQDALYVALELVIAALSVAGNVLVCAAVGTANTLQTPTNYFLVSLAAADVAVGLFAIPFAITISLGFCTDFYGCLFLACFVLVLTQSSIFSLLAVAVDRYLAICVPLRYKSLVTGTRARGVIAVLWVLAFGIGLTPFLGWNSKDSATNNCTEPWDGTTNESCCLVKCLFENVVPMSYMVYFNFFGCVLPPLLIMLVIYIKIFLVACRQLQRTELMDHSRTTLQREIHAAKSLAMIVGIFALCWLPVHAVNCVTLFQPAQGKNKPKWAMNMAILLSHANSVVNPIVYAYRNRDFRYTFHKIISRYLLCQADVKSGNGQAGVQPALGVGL
As to the kind of experiment: Displacement of [3H]ZM241385 from adenosine A2B receptor expressed in HEK cells. Format: cell-based, HEK293. Put shortly:
(§1)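 HEK cells expressing A2A or A2B receptor, [³H]-ZM241385 radioligand, run without GTP; Ki for the high-affinity (coupled) state. 95% confidence limits generally 15% of mean.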
Background: Displacement assays read how much labelled ligand stays bound in the presence of the test substance.

The target of test [2] is Adenosine receptors; A1 & A3 (Homo sapiens) (UniProt P30542+P0DMS8). As to the kind of experiment: Selectivity for adenosine A1 receptor over adenosine A3 receptor. The class given is protein assay. Put shortly: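 Ratio of A3 Ki-High (CHO-A3 cells, [¹²⁵I]-AB-MECA, no GTP) to A1 Ki-Low (DDT membranes, [³H]-CPX, with GTPγS).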
Test [3] deals with T2, Adenosine receptor A3 (Homo sapiens, UniProt P0DMS8).
T2 sequence (P0DMS8 whole entry): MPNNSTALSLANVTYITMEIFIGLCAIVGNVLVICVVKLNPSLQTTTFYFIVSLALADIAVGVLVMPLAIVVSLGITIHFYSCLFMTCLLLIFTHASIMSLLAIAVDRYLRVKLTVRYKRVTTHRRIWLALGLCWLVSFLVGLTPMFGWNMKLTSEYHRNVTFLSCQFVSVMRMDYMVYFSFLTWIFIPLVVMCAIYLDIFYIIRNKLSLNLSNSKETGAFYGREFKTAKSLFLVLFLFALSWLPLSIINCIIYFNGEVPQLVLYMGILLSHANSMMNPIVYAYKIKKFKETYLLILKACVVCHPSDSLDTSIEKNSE
As to the kind of experiment: Displacement of [125I]ABMECA from adenosine A3 receptor expressed in CHO cells. The class given is cell-based.

Test [4] concerns the target Adenosine receptor A2a (Homo sapiens, UniProt P29274). Briefly: Displacement of [3H]ZM-241385 from A2A adenosine A2A receptor expressed in HEK cells. Format: cell-based, HEK293. In outline:
as §1

The target of test [5] is Adenosine receptor A1 (Mesocricetus auratus). As to the kind of experiment: Displacement of [3H]CPX from adenosine A1 receptor in DDT membranes.
The target of test [6] is Adenosine receptors; A1 & A2a (Homo sapiens) (UniProt P30542+P29274). As to the kind of experiment: Selectivity for adenosine A1 receptor over adenosine A2A receptor. Format: protein assay.
In test [7] the target is T3, Adenosine receptor A1 (Rattus norvegicus) (UniProt P25099).
T3 sequence (whole entry): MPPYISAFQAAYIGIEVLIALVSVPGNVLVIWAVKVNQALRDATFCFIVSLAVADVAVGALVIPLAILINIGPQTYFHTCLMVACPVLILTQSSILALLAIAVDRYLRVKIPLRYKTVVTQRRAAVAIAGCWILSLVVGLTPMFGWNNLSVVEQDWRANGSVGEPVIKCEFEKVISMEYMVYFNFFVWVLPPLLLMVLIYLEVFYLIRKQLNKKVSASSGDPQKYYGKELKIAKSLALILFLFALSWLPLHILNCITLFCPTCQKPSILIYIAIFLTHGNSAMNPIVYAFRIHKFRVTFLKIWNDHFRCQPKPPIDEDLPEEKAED
Briefly: Agonist activity at adenosine A1 receptor in rat brain membrane assessed as stimulation of [35S]GTP-gamma-S binding relative to CPA. Format: functional, cell membranes. Put shortly: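 Rat brain membranes; agonist-induced [³⁵S]GTPγS binding to G protein measured, with maximal stimulation by the full agonist CPA set as 100% and efficacy expressed relative to it.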
(GTPγS is a poorly hydrolysed GTP analogue; its binding reports G protein activation.)

Adenosine receptor A2a, sequence (P29274 whole entry): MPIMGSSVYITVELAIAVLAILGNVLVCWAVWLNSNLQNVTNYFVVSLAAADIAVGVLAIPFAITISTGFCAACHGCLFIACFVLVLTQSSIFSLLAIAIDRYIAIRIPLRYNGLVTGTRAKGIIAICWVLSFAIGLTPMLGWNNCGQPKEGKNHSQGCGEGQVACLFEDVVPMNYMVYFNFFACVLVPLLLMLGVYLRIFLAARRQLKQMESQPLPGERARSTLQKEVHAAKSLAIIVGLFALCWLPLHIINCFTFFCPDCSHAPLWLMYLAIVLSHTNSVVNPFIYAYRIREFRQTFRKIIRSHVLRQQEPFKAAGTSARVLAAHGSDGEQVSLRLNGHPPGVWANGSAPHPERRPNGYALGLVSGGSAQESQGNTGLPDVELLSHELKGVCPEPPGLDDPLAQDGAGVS
Adenosine receptors; A1 & A3 (Homo sapiens), sequence (P30542 whole entry, looked up, one chain of several): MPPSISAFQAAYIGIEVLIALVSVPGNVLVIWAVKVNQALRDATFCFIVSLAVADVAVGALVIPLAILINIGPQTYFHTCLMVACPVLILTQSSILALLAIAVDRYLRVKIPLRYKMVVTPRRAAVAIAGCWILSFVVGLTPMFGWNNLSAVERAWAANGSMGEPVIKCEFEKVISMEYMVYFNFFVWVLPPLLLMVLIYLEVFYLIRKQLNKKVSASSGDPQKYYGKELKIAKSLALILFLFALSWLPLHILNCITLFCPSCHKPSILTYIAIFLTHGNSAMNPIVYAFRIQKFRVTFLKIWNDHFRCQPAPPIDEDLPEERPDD

For `OC[C@H]1O[C@@H](n2cnc3c(NC4CCCC4)nc(-n4cccn4)nc32)[C@H](O)[C@@H]1O`, the Ki in test [1] was over 6 µM; in test [3] it was 0.105 µM; in test [4], over 5 µM. In test [2], the Ratio Ki is 3.
Taken in the same sequence, the figures for `O=C(O)c1cnn(-c2nc(NC34CCC(CC3)C4)c3ncn([C@@H]4O[C@H](CO)[C@@H](O)[C@H]4O)c3n2)c1` were over 6 µM, over 5 µM, over 5 µM and over 5000.
Turning to `CCOC(=O)c1cnn(-c2nc(NC34CCC(CC3)C4)c3ncn([C@@H]4O[C@H](CO)[C@@H](O)[C@H]4O)c3n2)c1`, the values for the Ki in test [1], in test [3] and in test [4] were over 6 µM, 0.25 µM and over 5 µM, respectively. For the same molecule, the Ratio Ki in test [2] stood at 83.
Take `CCNC(=O)c1cnn(-c2nc(NC3CCCC3)c3ncn([C@@H]4O[C@H](CO)[C@@H](O)[C@H]4O)c3n2)c1`: the Ki is over 6 µM in test [1], 0.02 µM in test [3] and over 5 µM in test [4]. Also, the Ratio Ki in test [2] stood at 20.
Taken in the same sequence, the figures for `CCOC(=O)c1cnn(-c2nc(NC3CCCCC3)c3ncn([C@@H]4O[C@H](CO)[C@@H](O)[C@H]4O)c3n2)c1` were over 6 µM, 0.03 µM, over 5 µM and 1.
As to `CNC(=O)c1cnn(-c2nc(NC3CCCC3)c3ncn([C@@H]4O[C@H](CO)[C@@H](O)[C@H]4O)c3n2)c1`, the values for the Ki in test [1], in test [3] and in test [4] were over 6 µM, 1.42 µM and over 5 µM, respectively. Besides, in test [2], the Ratio Ki is 710.
Regarding `CCNc1nc(-n2cc(-c3ccc(OC)cc3)cn2)nc2c1ncn2[C@@H]1O[C@H](CO)[C@@H](O)[C@H]1O`, the Ki in test [5] is 3.7 µM.
With `OC[C@H]1O[C@@H](n2cnc3c(NC45CCC(CC4)C5)nc(-n4cccn4)nc32)[C@H](O)[C@@H]1O`, the Ki in test [1] is over 6 µM; in test [3] it was 1.27 µM; in test [4], over 5 µM. Moreover, the Ratio Ki in test [2] was 3180.
Turning to `NC(=O)c1cnn(-c2nc(NC3CCCC3)c3ncn([C@@H]4O[C@H](CO)[C@@H](O)[C@H]4O)c3n2)c1`, the Ki is over 6 µM in test [1], 0.38 µM in test [3] and over 5 µM in test [4]. Also, the Ratio Ki was 633 in test [2] and over 600 in test [6].
For the molecule `CCOC(=O)c1cnn(-c2nc(NC3CCCC3)c3ncn([C@@H]4O[C@H](CO)[C@@H](O)[C@H]4O)c3n2)c1`, the Ki in test [1] was over 6 µM; in test [3], 0.019 µM; in test [4] it was over 5 µM. In addition, in test [2], the Ratio Ki came to 21.
Consider `CNC(=O)c1cnn(-c2nc(NC3CCCCC3)c3ncn([C@@H]4O[C@H](CO)[C@@H](O)[C@H]4O)c3n2)c1`, for which the Ki in test [1] is over 6 µM; in test [3] it was 0.158 µM; in test [4], over 5 µM. For the same molecule, in test [2], the Ratio Ki stood at 19.
Consider `O=C(O)c1cnn(-c2nc(NC3CCCC3)c3ncn([C@@H]4O[C@H](CO)[C@@H](O)[C@H]4O)c3n2)c1`, for which, in test [7], the Intrinsic activity turned out to be 100%. Besides, the Ki in test [1] was over 6 µM; in test [3] it was 4.12 µM; in test [4], over 5 µM. In addition, in test [2], the Ratio Ki is 468.
